Results from ChEMBL document CHEMBL3286101, “Probing of primed and unprimed sites of calpains: Design, synthesis and evaluation of epoxysuccinyl-peptide derivatives as selective inhibitors” (Eur J Med Chem, 2014).
Peptide text beside a SMILES is read from it. * marks the point of attachment. X4 = CC(C)C[C@H](NC(=O)[C@@H]1O[C@H]1C(=O)*)C(=O)N[C@@H](Cc1c[nH]c2ccccc12)C(=O)N[C@H](C(N)=O)[C@@H](C)O; X5 = CC(C)C[C@H](NC(=O)[C@H]1O[C@@H]1C(=O)*)C(=O)N[C@@H](Cc1c[nH]c2ccccc12)C(=O)N[C@H](C(N)=O)[C@@H](C)O; X3 = C[C@@H](O)[C@H](NC(=O)[C@@H]1CCCN1C(=O)[C@@H](NC(=O)[C@H]1O[C@@H]1C(=O)*)[C@@H](C)O)C(N)=O; X9 = C[C@@H](O)[C@H](NC(=O)[C@@H]1CCCN1C(=O)[C@@H](NC(=O)[C@@H]1O[C@H]1C(=O)*)[C@@H](C)O)C(N)=O; X10 = CC(C)C[C@H](NC(=O)[C@@H]1O[C@H]1C(=O)*)C(=O)N[C@@H](CO)C(=O)N[C@H](C(N)=O)[C@@H](C)O; X1 = CC(C)C[C@H](NC(=O)[C@H]1O[C@@H]1C(=O)*)C(=O)N1CCC[C@H]1C(=O)N[C@H](C(N)=O)[C@@H](C)O; X2 = CC(C)C[C@H](NC(=O)[C@@H]1O[C@H]1C(=O)*)C(=O)N1CCC[C@H]1C(=O)N[C@H](C(N)=O)[C@@H](C)O; X6 = CC(C)C[C@H](NC(=O)[C@H]1O[C@@H]1C(=O)*)C(=O)N[C@@H](CO)C(=O)N[C@H](C(N)=O)[C@@H](C)O; X7 = CC(C)[C@H](NC(=O)[C@@H]1O[C@H]1C(=O)*)C(=O)N1CCC[C@H]1C(=O)N[C@H](C(N)=O)[C@@H](C)O; X8 = CC(C)[C@H](NC(=O)[C@H]1O[C@@H]1C(=O)*)C(=O)N1CCC[C@H]1C(=O)N[C@H](C(N)=O)[C@@H](C)O

Assays:
[1] = Retention time of the compound by RP-HPLC analysis; type: physicochemical
In short: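 Analytical RP-HPLC on a C18 column (150 × 4.6 mm, 5 μm, 100 Å). Eluent A is 0.1% TFA in water and eluent B is 0.1% TFA in acetonitrile–water 80:20. Gradient runs 0% B for 2 min, then to 90% B at 22 min, at 1 mL/min and ambient temperature. Detection at 220 nm.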

[2] = Inhibition of rat calpain-2 large subnit/truncated small subunit expressed in Escherichia coli using Suc-LY-AMC as substrate by fluorescence assay
In short: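 Rat calpain 2 is made from its 80-kDa large subunit and 21-kDa truncated small subunit, expressed in E. coli, purified on HisTrap and dialyzed into calpain buffer (10 mM HEPES, 150 mM NaCl, 1 mM EDTA, pH 7.5). The reaction starts when 0.2 μM enzyme is added to 100 µM Suc-LY-AMC, 3 mM Ca2+ and inhibitor at various concentrations. Fluorescence is read at 380/460 nm. Triplicates; mean ± S.D.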

[3] = biological target: T1, Calpain-1 catalytic subunit (Homo sapiens, UniProt P07384); assay: Inhibition of calpain-1 (unknown origin) using Suc-LY-AMC as substrate by fluorescence assay
T1 sequence (P07384 whole entry): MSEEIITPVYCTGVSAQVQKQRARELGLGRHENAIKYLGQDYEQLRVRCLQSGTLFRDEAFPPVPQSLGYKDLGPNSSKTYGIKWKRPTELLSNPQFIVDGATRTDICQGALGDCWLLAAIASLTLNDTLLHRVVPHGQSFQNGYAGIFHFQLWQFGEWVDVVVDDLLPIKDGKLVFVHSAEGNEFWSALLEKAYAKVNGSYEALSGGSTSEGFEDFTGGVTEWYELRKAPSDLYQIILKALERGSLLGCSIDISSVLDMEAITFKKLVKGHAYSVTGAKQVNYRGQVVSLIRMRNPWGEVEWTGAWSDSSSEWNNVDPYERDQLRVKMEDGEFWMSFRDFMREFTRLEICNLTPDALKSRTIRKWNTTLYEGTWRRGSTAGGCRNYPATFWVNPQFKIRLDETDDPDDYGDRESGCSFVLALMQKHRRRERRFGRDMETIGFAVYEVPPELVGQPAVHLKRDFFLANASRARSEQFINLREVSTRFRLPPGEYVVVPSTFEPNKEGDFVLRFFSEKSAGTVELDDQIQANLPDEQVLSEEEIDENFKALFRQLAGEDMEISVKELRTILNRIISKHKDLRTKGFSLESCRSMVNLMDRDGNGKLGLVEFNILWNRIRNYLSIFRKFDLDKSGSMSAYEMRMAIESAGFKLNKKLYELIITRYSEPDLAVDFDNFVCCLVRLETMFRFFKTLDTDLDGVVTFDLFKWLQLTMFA
In short: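 Human erythrocyte calpain 1 at 0.5 μM starts the reaction, added to 100 µM Suc-LY-AMC, 3 mM Ca2+ and inhibitor at various concentrations in 50 µL calpain buffer (10 mM HEPES, 150 mM NaCl, 1 mM EDTA, pH 7.5). Fluorescence is followed at 380/460 nm. Triplicate experiments; mean ± S.D.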

Cathepsin B = Cathepsin B (Homo sapiens, UniProt P07858); assay: Inhibition of cathepsin B (unknown origin) using substrate-3 as substrate by fluorescence assay
In short: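 Human liver cathepsin B is activated in 0.25 mM MES containing 10 mM DTE. The reaction starts when it is added at 0.7 nM to 100 μM Z-Arg-AMC with inhibitor at various concentrations in 0.25 mM MES, pH 5.0. Fluorescence is followed at 380/460 nm. Triplicates; mean ± S.D.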

[4] = Selectivity ratio of Ki for cathepsin B (unknown origin) to Ki for rat calpain-2

SMILES	Retention time [1]	Ki [3]	Ki (Cathepsin B)	Retention_time [1]	Ratio Ki [4]	Ki [2]
CC(C)C[C@H](NC(=O)[C@H]1O[C@@H]1C(=O)N[C@@H](CO)C(=O)N1CCC[C@H]1C(=O)N1CCC[C@H]1C(=O)N1CCC[C@H]1C(=O)N[C@@H](CO)C(N)=O)C(=O)N[C@@H](Cc1c[nH]c2ccccc12)C(=O)N[C@H](C(N)=O)[C@@H](C)O (X5-SPPPS-NH2)	12.5 min	17.1 µM	5 µM	–	–	4.05 µM
CC(C)C[C@H](NC(=O)[C@H]1O[C@@H]1C(=O)N[C@H](C(=O)N1CCC[C@H]1C(=O)N1CCC[C@H]1C(=O)N1CCC[C@H]1C(=O)N[C@@H](CO)C(N)=O)[C@@H](C)O)C(=O)N1CCC[C@H]1C(=O)N[C@H](C(N)=O)[C@@H](C)O (X1-TPPPS-NH2)	–	8.38 µM	12.1 µM	11 min	–	> 50 µM
C[C@@H](O)[C@H](NC(=O)[C@@H]1CCCN1C(=O)[C@@H](NC(=O)[C@@H]1O[C@H]1C(=O)N[C@@H](CO)C(=O)N1CCC[C@H]1C(=O)N1CCC[C@H]1C(=O)N1CCC[C@H]1C(=O)N[C@@H](CO)C(N)=O)[C@@H](C)O)C(N)=O (X9-SPPPS-NH2)	–	> 100 µM	–	9.1 min	–	–
C[C@@H](O)[C@H](NC(=O)[C@@H]1CCCN1C(=O)[C@@H](NC(=O)[C@H]1O[C@@H]1C(=O)N[C@@H](CO)C(=O)N1CCC[C@H]1C(=O)N1CCC[C@H]1C(=O)N1CCC[C@H]1C(=O)N[C@@H](CO)C(N)=O)[C@@H](C)O)C(N)=O (X3-SPPPS-NH2)	–	> 100 µM	> 100 µM	9.7 min	–	> 100 µM
CC(C)C[C@H](NC(=O)[C@@H]1O[C@H]1C(=O)N[C@@H](CCCNC(=N)N)C(=O)N1CCC[C@H]1C(=O)N1CCC[C@H]1C(=O)N1CCC[C@H]1C(=O)N[C@@H](CO)C(N)=O)C(=O)N1CCC[C@H]1C(=O)N[C@H](C(N)=O)[C@@H](C)O (X2-RPPPS-NH2)	–	26.3 µM	> 100 µM	11.1 min	–	> 50 µM
CC(C)C[C@H](NC(=O)[C@@H]1O[C@H]1C(=O)N[C@H](C(=O)N1CCC[C@H]1C(=O)N1CCC[C@H]1C(=O)N1CCC[C@H]1C(=O)N[C@@H](CO)C(N)=O)[C@@H](C)O)C(=O)N1CCC[C@H]1C(=O)N[C@H](C(N)=O)[C@@H](C)O (X2-TPPPS-NH2)	–	> 50 µM	> 50 µM	12.3 min	11.8	4.24 µM
CC(C)C[C@H](NC(=O)[C@@H]1O[C@H]1C(=O)N[C@@H](CO)C(=O)N1CCC[C@H]1C(=O)N1CCC[C@H]1C(=O)N1CCC[C@H]1C(=O)N[C@@H](CO)C(N)=O)C(=O)N[C@@H](Cc1c[nH]c2ccccc12)C(=O)N[C@H](C(N)=O)[C@@H](C)O (X4-SPPPS-NH2)	–	3.7 µM	4.45 µM	13.2 min	–	21.4 µM
CC(C)[C@H](NC(=O)[C@@H]1O[C@H]1C(=O)N[C@@H](CO)C(=O)N1CCC[C@H]1C(=O)N1CCC[C@H]1C(=O)N1CCC[C@H]1C(=O)N[C@@H](CO)C(N)=O)C(=O)N1CCC[C@H]1C(=O)N[C@H](C(N)=O)[C@@H](C)O (X7-SPPPS-NH2)	–	> 50 µM	> 100 µM	10.2 min	–	> 100 µM
CC(C)C[C@H](NC(=O)[C@H]1O[C@@H]1C(=O)N[C@@H](CCCNC(=N)N)C(=O)N1CCC[C@H]1C(=O)N1CCC[C@H]1C(=O)N1CCC[C@H]1C(=O)N[C@@H](CO)C(N)=O)C(=O)N1CCC[C@H]1C(=O)N[C@H](C(N)=O)[C@@H](C)O (X1-RPPPS-NH2)	–	23.7 µM	> 50 µM	11.1 min	–	17.9 µM

Now from value to compound, other results behind:

Retention time [1]	Ki [3]	Ki (Cathepsin B)	Retention_time [1]	Ratio Ki [4]	SMILES	Ki [2]
–	> 100 µM	> 100 µM	10.8 min	–	CC(C)C[C@H](NC(=O)[C@H]1O[C@@H]1C(=O)N[C@@H](CO)C(=O)N[C@@H](CCC(N)=O)C(=O)N1CCC[C@H]1C(=O)N1CCC[C@H]1C(=O)N[C@@H](CO)C(N)=O)C(=O)N1CCC[C@H]1C(=O)N[C@H](C(N)=O)[C@@H](C)O (X1-SQPPS-NH2)	> 100 µM
–	30.8 µM	–	10.2 min	–	CC(C)C[C@H](NC(=O)[C@@H]1O[C@H]1C(=O)N[C@@H](CO)C(=O)N1CCC[C@H]1C(=O)N1CCC[C@H]1C(=O)N1CCC[C@H]1C(=O)N[C@@H](CO)C(N)=O)C(=O)N[C@@H](CO)C(=O)N[C@H](C(N)=O)[C@@H](C)O (X10-SPPPS-NH2)	–
–	> 100 µM	> 100 µM	10.7 min	–	CC(C)C[C@H](NC(=O)[C@@H]1O[C@H]1C(=O)N[C@@H](CO)C(=O)N[C@@H](CCC(N)=O)C(=O)N1CCC[C@H]1C(=O)N1CCC[C@H]1C(=O)N[C@@H](CO)C(N)=O)C(=O)N1CCC[C@H]1C(=O)N[C@H](C(N)=O)[C@@H](C)O (X2-SQPPS-NH2)	> 100 µM
–	12.5 µM	> 50 µM	12.5 min	–	CC(C)C[C@H](NC(=O)[C@H]1O[C@@H]1C(=O)N[C@@H](CO)C(=O)N1CCC[C@H]1C(=O)N1CCC[C@H]1C(=O)N1CCC[C@H]1C(=O)N[C@@H](CO)C(N)=O)C(=O)N1CCC[C@H]1C(=O)N[C@H](C(N)=O)[C@@H](C)O (X1-SPPPS-NH2)	> 50 µM
–	21.9 µM	> 50 µM	10.3 min	–	CC(C)C[C@H](NC(=O)[C@H]1O[C@@H]1C(=O)N[C@@H](CO)C(=O)N1CCC[C@H]1C(=O)N1CCC[C@H]1C(=O)N1CCC[C@H]1C(=O)N[C@@H](CO)C(N)=O)C(=O)N[C@@H](CO)C(=O)N[C@H](C(N)=O)[C@@H](C)O (X6-SPPPS-NH2)	14.3 µM
–	> 100 µM	> 100 µM	12 min	–	CC(C)C[C@H](NC(=O)[C@H]1O[C@@H]1C(=O)N[C@@H](CO)C(=O)N[C@@H](CO)C(=O)N1CCC[C@H]1C(=O)N1CCC[C@H]1C(=O)N[C@@H](CO)C(N)=O)C(=O)N1CCC[C@H]1C(=O)N[C@H](C(N)=O)[C@@H](C)O (X1-SSPPS-NH2)	> 100 µM
–	> 50 µM	> 100 µM	10.7 min	–	CC(C)[C@H](NC(=O)[C@H]1O[C@@H]1C(=O)N[C@@H](CO)C(=O)N1CCC[C@H]1C(=O)N1CCC[C@H]1C(=O)N1CCC[C@H]1C(=O)N[C@@H](CO)C(N)=O)C(=O)N1CCC[C@H]1C(=O)N[C@H](C(N)=O)[C@@H](C)O (X8-SPPPS-NH2)	29.2 µM
–	> 100 µM	> 100 µM	11.9 min	–	CC(C)C[C@H](NC(=O)[C@@H]1O[C@H]1C(=O)N[C@@H](CO)C(=O)N[C@@H](CO)C(=O)N1CCC[C@H]1C(=O)N1CCC[C@H]1C(=O)N[C@@H](CO)C(N)=O)C(=O)N1CCC[C@H]1C(=O)N[C@H](C(N)=O)[C@@H](C)O (X2-SSPPS-NH2)	> 100 µM
–	> 100 µM	> 50 µM	10.9 min	–	CC(C)C[C@H](NC(=O)[C@@H]1O[C@H]1C(=O)N[C@@H](CO)C(=O)N1CCC[C@H]1C(=O)N1CCC[C@H]1C(=O)N1CCC[C@H]1C(=O)N[C@@H](CO)C(N)=O)C(=O)N1CCC[C@H]1C(=O)N[C@H](C(N)=O)[C@@H](C)O (X2-SPPPS-NH2)	> 50 µM
